The pEC50 is the negative decadic logarithm of the EC50, by convention in mol/L.

pEC50: −log10 of the molar value.

Data set [1] deals with Trypanosoma brucei brucei. The data set can be described thus: Antitrypanosomal activity against multidrug-resistant Trypanosoma brucei brucei B48 after 48 hrs by alamar blue assay. As to conditions: B48, 48 h. It counts as functional, organism-based.
The test system of a further data set is HEK293. The data set can be described thus: Cytotoxicity against HEK293 cells after 16 hrs by alamar blue assay. Type of data set: cell-based, Homo sapiens. Particulars: Homo sapiens, HEK293, 16 h; read-out: EC50. The method in brief:
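HEK293T cells grown in DMEM-based medium with 10% newborn bovine serum at 37 °C, 5% CO2. Doubling dilutions of compound added for 16 h, then resazurin added. Fluorescence read at emission 590 nm after a further 24 h.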

Data set [2] has as its system Trypanosoma brucei brucei. In words: Antitrypanosomal activity against Trypanosoma brucei brucei 427 after 48 hrs by alamar blue assay. It counts as functional, organism-based. Particulars: Trypanosoma brucei, 427, 48 h; read-out: EC50.
Data set [3] has as its system Trypanosoma brucei brucei. In words: Selectivity ratio of EC50 for Trypanosoma brucei brucei 427 to EC50 for Trypanosoma brucei brucei deltaTbat1-KO. Type of data set: functional. A digest of the protocol:
(§1)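 T. b. brucei bloodstream forms (strain 427, its ΔTbAT1 clone, and the pentamidine-adapted B48 line derived from it) cultured in HMI9 with 10% FBS at 37 °C under CO2. EC50 for each line from the Alamar Blue fluorescence assay with sigmoid fitting, and the ratio taken between lines.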

Another data set deals with Leishmania major. The data set can be described thus: Antileishmanial activity against Leishmania major Friedlin promastigotes after 48 hrs by alamar blue assay. It counts as functional, organism-based. Particulars: Leishmania major, Friedlin, 48 h; read-out: EC50. A digest of the protocol: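 L. major Friedlin promastigotes grown in HOMEM with 10% FBS at 25 °C. Alamar Blue fluorescence assay in 96-well plates. 3–6 independent experiments unless noted.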

Data set [4] relates to Trypanosoma brucei brucei. In words: Antitrypanosomal activity against diminazene-resistant Trypanosoma brucei brucei deltaTbat1-KO after 48 hrs by alamar blue assay. It counts as functional, organism-based.
For the next data set, the system named is Leishmania mexicana. The data set can be described thus: Antileishmanial activity against Leishmania mexicana MNYC/BZ/62/M379 amastigotes after 48 hrs by alamar blue assay. Type of data set: functional, organism-based. Particulars: Leishmania mexicana, MNYC/BZ/62/M379, 48 h; read-out: EC50. The method in brief: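 Axenic L. mexicana MNYC/BZ/62/M379 amastigotes kept at 33 °C under CO2 in Schneider's Drosophila medium with 20% FBS and 0.3% gentamycin. Alamar Blue fluorescence read-out.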

Data set [5] relates to Trypanosoma brucei brucei. In words: Selectivity ratio of EC50 for Trypanosoma brucei brucei 427 to EC50 for Trypanosoma brucei brucei B48. Type of data set: functional. A digest of the protocol: as §1
The nature of data set [6]: Selectivity index, ratio of EC50 for HEK cells to EC50 for Leishmania major Friedlin promastigotes. It counts as toxicity, cell-based, HEK293. Particulars: human, HEK cells versus Leishmania major Friedlin promastigotes; read-out: Ratio EC50. The method in brief:
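Ratio of HEK EC50 to parasite EC50. For HEK293T cells in DMEM with 10% newborn bovine serum at 37 °C and 5% CO2, doubling dilutions of compound were added for 16 h, then Alamar Blue, and fluorescence (em 590 nm) was read after another 24 h. L. major Friedlin promastigotes were grown in HOMEM with 10% FBS at 25 °C and tested by Alamar Blue. EC50 values came from sigmoid non-linear regression.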

A short description of data set [7]: Selectivity index, ratio of EC50 for HEK cells to EC50 for Trypanosoma brucei brucei 427. As to conditions: human, HEK cells versus Trypanosoma brucei brucei 427; read-out: Ratio EC50. Type of data set: toxicity, cell-based, HEK293.
Data set [8] has as its system Trypanosoma brucei brucei. In words: Selectivity ratio of EC50 for Trypanosoma brucei brucei B48 to EC50 for Trypanosoma brucei brucei 427. It counts as functional. A digest of the protocol: as §1
The test system of another data set is Trypanosoma evansi. In words: Antitrypanosomal activity against Trypanosoma evansi ITMAV170475 after 48 hrs by alamar blue assay. Type of data set: functional, organism-based. Particulars: ITMAV170475, 48 h. A digest of the protocol: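 Culture-adapted T. evansi ITMAV170475 seeded at 1.5 ×10⁵ trypanosomes/ml in HMI9/20% FBS. Exposed to compound for 48 h, then incubated with Alamar Blue for 24 h, all at 37 °C under CO2. Assay validated against hemocytometer cell counts. EC50 from a variable-slope sigmoid fit.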

Data set [9] can be described thus: Selectivity index, ratio of EC50 for HEK cells to EC50 for Trypanosoma brucei brucei B48. Type of data set: toxicity, cell-based, HEK293. As to conditions: human, HEK cells versus Trypanosoma brucei brucei B48; read-out: Ratio EC50.
Data set [10] has as its system Trypanosoma brucei brucei. The data set can be described thus: Antitrypanosomal activity against Trypanosoma brucei brucei GUTat 3.1. Type of data set: functional, organism-based.

Consider `O=C(/C=C/c1ccc(O)cc1)CC(=O)/C=C/c1ccc(O)c(O)c1`, for which the pEC50 was 6.00 in data set [1]; 4.52 with HEK293; 6.19 in data set [2]; 4.66 with Leishmania major; 5.74 in data set [4]; 4.68 in the data set with Leishmania mexicana. The “Ratio EC50” value in data set [3] is on record as 2.7.
Regarding `COc1ccc(CC/C=C/C(=O)CCc2ccc(OC)c(OC)c2)cc1OC`, the pEC50 in data set [1] is 7.64; in the data set on HEK293, 4.59; in data set [2] it was 5.72; with Leishmania major, 4.92; in data set [4] it was 5.80; in the data set with Leishmania mexicana it was 4.55. In addition, the “Ratio EC50” value in data set [5] was 83.
On to `COc1ccc(/C=C/C(=O)CC(=O)/C=C/c2ccc(OC)c(OC)c2)cc1OC` [TETRAMETHOXYCURCUMIN], for which the pEC50 in [1] is 6.11; in the data set with HEK293 it was 3.70; in data set [2] it was 6.35; in the data set with Leishmania major, 5.55; in [4], 6.21; with Leishmania mexicana, 5.00. For the same molecule, the selectivity ratio in data set [6] was found to be 70.
Take `COc1cc(/C=C/C(=O)CC(=O)/C=C/c2ccc(OCC=C(C)C)c(OC)c2)ccc1OCC=C(C)C`: the negative-log EC50 (pEC50) was 5.89 in [1]; below 3.00 in the data set on HEK293; 5.92 in data set [2]; below 4.00 in the data set on Leishmania major; 5.80 in data set [4]; 4.57 in the data set with Leishmania mexicana. Besides, in data set [7], the selectivity ratio was above 1000.
With `COc1cc(CC/C=C/C(O)CCc2ccc(O)c(OC)c2)ccc1O` (stereo unspecified), the pEC50 in data set [1] was 5.20; in the data set with HEK293, 3.89; in data set [2], 4.40; in the data set with Leishmania major it was 4.30; in [4], 4.38; in the data set with Leishmania mexicana, 4.19. The selectivity ratio in data set [7] was found to be 3.
For the molecule `COc1cc(/C=C/C(=O)CC(=O)/C=C/c2ccc(O)c(O)c2)ccc1O`, the negative-log EC50 (pEC50) in data set [1] was 5.57; in the data set with HEK293, 4.44; in data set [2], 6.06; in the data set with Leishmania major, 5.37; in data set [4], 5.96; in the data set with Leishmania mexicana, 5.49. In addition, the pEC50 with Trypanosoma evansi is 5.96. For the same molecule, in data set [8], the “Ratio EC50” value worked out at 3.1.
As for `COc1cc(CC/C=C/C(=O)CCc2ccc(O)c(OC)c2)ccc1O`, the negative logarithm of the EC50 (pEC50) in data set [1] is 7.64; in the data set with HEK293 it was 4.62; in [2], 7.28; in the data set on Leishmania major, 5.05; in data set [4], 7.09; in the data set on Leishmania mexicana, 4.77. The pEC50 in the data set on Trypanosoma evansi was 6.77. Moreover, the selectivity ratio in data set [9] is above 1000; in [7], 453.
Consider `CC(=O)NCC(=O)O.N=C(N)c1ccc(/N=N/Nc2ccc(C(=N)N)cc2)cc1` [DIMINAZEN ACETURATE], for which the “Ratio EC50” value in data set [3] was found to be 20.
As to `COc1cc(/C=C/C(=O)CC(=O)/C=C/c2ccc(O)c(OC)c2)ccc1O` [CURCUMIN], the negative logarithm of the EC50 (pEC50) in data set [1] was 5.54; in the data set on HEK293, 4.43; in data set [2] it was 5.60; with Leishmania major, 4.48; in [4] it was 5.33; in data set [10] it was 5.32. In addition, the values for the pEC50 in the data set on Leishmania mexicana and with Trypanosoma evansi were 4.80 and 5.70, respectively.
